Laboratory results reported in ChEMBL document CHEMBL2407035, “Identification of novel chromone based sulfonamides as highly potent and selective inhibitors of alkaline phosphatases” (Eur J Med Chem, 2013).
Activity calls are given as the source filed them. The rule behind the calls is not given here.

Assays:
[1] = target: 5'-nucleotidase (Homo sapiens) (UniProt P21589); assay: Inhibition of human Ecto-5'-NT expressed in african green monkey COS7 cells using AMP as substrate at 0.1 mM preincubated for 10 mins measured after 10 mins; type: cell-based; conditions: COS-7
Chain of 5'-nucleotidase (Homo sapiens) (P21589 whole entry): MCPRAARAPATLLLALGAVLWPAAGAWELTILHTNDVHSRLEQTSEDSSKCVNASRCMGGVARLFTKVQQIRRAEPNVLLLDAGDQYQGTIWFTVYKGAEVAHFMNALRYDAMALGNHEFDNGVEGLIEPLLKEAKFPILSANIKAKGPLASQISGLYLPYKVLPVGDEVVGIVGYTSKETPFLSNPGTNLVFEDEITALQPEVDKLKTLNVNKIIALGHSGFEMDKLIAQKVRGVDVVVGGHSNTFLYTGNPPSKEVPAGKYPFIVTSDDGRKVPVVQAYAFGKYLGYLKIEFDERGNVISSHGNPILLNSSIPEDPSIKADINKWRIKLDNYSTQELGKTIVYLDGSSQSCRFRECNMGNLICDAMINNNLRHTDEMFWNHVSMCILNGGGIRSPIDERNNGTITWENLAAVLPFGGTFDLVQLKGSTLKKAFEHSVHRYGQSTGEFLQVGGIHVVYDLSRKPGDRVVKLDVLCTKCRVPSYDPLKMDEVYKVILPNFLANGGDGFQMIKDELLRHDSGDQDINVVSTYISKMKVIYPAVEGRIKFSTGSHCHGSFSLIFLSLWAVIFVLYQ
Procedure, shortened: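 Human ecto-5'-NT from membrane extracts of transfected COS-7 cells (6.94 µg/mL). Preincubated with compound 10 min at 37 °C in 10 mM Hepes, 2 mM MgCl₂, 1 mM CaCl₂, pH 7.4. Started with 500 µM AMP, 10 min at 37 °C, stopped at 99 °C for 20 min. Adenosine quantified by capillary electrophoresis, UV at 260 nm, with <10% substrate conversion.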

[2] = target: T1, Alkaline phosphatase, tissue-nonspecific isozyme (Bos taurus, UniProt P09487); assay: Inhibition of bovine kidney […] alkaline phosphatase using p-NPP as substrate treated 10 mins before substrate addition measured after 30 mins by spectrophotometric assay
T1 sequence (P09487 whole entry): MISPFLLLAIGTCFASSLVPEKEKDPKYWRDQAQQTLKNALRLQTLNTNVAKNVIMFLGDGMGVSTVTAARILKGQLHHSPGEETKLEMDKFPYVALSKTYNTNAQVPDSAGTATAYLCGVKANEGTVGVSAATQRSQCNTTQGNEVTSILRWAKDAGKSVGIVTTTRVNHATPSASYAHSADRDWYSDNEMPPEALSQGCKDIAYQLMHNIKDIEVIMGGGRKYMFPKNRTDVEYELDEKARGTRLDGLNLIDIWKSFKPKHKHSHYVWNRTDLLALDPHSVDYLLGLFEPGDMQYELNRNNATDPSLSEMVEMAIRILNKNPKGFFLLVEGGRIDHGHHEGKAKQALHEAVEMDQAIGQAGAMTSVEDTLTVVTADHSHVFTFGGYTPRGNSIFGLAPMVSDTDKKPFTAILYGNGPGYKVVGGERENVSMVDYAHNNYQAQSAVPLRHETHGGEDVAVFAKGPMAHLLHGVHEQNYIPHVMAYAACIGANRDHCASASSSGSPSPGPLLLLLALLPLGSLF
Procedure, shortened: (§1)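 Calf intestinal ALP (0.025 U/mL) or TNALP (0.5 U/mL) in 50 mM Tris-HCl, 5 mM MgCl₂, 0.1 mM ZnCl₂, pH 9.5 with compound (1% DMSO final), 10 min. Started with 0.5 mM p-NPP, 30 min at 37 °C, p-nitrophenolate read at 405 nm. Screened at 0.1 mM. Actives (>50%) got 8–10 dilutions, 1 mM to 10 nM, three times in triplicate. IC50 by nonlinear fit, Ki by Cheng–Prusoff.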

[3] = Inhibition of porcine kidney […] alkaline phosphatase using p-NPP as substrate treated 10 mins before substrate addition measured after 30 mins by spectrophotometric assay; parameters: species or system Sus scrofa; procedure, shortened: as §1
[4] = target: Intestinal-type alkaline phosphatase (Bos taurus, UniProt P19111); assay: Inhibition of bovine intestinal alkaline phosphatase using p-NPP as substrate treated 10 mins before substrate addition measured after 30 mins by spectrophotometric assay; procedure, shortened: as §1
Chain of Intestinal-type alkaline phosphatase (P19111 whole entry): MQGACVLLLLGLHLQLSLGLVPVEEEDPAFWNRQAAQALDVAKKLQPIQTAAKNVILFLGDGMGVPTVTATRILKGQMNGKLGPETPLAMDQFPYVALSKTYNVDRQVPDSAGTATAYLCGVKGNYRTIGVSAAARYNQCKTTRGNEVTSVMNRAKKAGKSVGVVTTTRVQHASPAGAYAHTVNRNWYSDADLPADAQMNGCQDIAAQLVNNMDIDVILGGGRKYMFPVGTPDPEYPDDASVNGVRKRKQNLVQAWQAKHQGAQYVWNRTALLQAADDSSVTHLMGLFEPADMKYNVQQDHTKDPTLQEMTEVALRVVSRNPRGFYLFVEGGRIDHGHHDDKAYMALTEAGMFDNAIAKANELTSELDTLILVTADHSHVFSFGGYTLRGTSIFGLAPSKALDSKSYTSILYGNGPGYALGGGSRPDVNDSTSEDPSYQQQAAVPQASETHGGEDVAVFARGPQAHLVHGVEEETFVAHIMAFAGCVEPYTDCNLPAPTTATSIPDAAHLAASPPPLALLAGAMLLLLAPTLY

[5] = target: Intestinal-type alkaline phosphatase (Bos taurus) (UniProt P19111); assay: Competitive inhibition of bovine intestinal alkaline phosphatase using p-NPP as substrate by Double-reciprocal plot analysis
Chain of Intestinal-type alkaline phosphatase (Bos taurus) (P19111 20-506 limits assumed): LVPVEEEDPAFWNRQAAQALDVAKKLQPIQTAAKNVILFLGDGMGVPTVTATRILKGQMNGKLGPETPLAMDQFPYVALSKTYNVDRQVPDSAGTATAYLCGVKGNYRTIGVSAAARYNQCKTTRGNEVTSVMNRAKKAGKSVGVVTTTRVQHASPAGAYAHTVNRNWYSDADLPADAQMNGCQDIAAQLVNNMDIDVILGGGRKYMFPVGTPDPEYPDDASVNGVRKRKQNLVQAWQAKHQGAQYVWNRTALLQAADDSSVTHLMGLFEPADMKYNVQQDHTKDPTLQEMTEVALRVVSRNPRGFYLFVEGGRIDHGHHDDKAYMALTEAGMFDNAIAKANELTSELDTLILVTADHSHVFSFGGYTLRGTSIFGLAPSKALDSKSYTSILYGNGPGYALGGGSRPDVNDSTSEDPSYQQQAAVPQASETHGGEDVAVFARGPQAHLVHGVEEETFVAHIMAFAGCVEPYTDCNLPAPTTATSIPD
Procedure, shortened: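 Calf intestinal ALP kinetics: initial velocities measured with 4-NPP at 0.01-1 mM and inhibitor at 0, 100 and 300 nM. Double-reciprocal plots (1/[S] vs 1/v) were used to assign the inhibition mode. Buffer is 50 mM Tris-HCl, 5 mM MgCl₂, 0.1 mM ZnCl₂, pH 9.5, read at 405 nm.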

With `CCOC1Oc2ccc(CC)cc2C(=O)/C1=C\Nc1ccccc1S(N)(=O)=O` (centres undefined) the inhibition [1] was 4%, the Ki [2] was 29 µM and the Ki [3] was 18 µM. It also gave a Ki [4] of 0.4 µM.

With `CCOC1Oc2c(Br)cc(Br)cc2C(=O)/C1=C\Nc1ccc(S(N)(=O)=O)cc1` (centres undefined) the inhibition [1] was 43%, the Ki [2] was 63 µM and the Ki [3] was 55.3 µM. The Ki [4] was 5.1 µM.

Compound `CCOC1Oc2c(Br)cc(Br)cc2C(=O)/C1=C\Nc1cccc(S(N)(=O)=O)c1` (centres undefined) has an inhibition [1] of 54%, a Ki [2] of 26 µM and a Ki [3] of 67.9 µM. For the same compound, the Ki [4] was 0.8 µM.

In the case of `CCOC1Oc2ccccc2C(=O)/C1=C\Nc1cccc(S(N)(=O)=O)c1` (centres undefined), the inhibition [1] is reported as 0%, the Ki [2] is reported as 41 µM and the Ki [3] is reported as 41.7 µM. For the same compound, the Ki [4] was 33.5 µM.

With `CCOC1Oc2ccc(Br)cc2C(=O)/C1=C/Nc1ccc(S(=O)(=O)Nc2ccccn2)cc1` (centres undefined) the inhibition [1] was 0%, the Ki [2] was 74 µM and the Ki [3] was 73.6 µM. It also gave a Ki [4] of 9.3 µM.

`CCOC1Oc2ccc(F)cc2C(=O)/C1=C/Nc1ccc(S(=O)(=O)Nc2nnc(C)s2)cc1` (centres undefined) gave an inhibition [1] of 0%, a Ki [2] of 21 µM and a Ki [3] of 31.8 µM. For the same compound, the Ki [4] was 0.01 µM.

Compound `CCOC1Oc2ccc(Br)cc2C(=O)/C1=C\Nc1cccc(S(N)(=O)=O)c1` (centres undefined) has an inhibition [1] of 0%, a Ki [2] of 44 µM and a Ki [3] of 51.3 µM. It also gave a Ki [4] of 8.7 µM.

For `O=c1c(C2Nc3ccccc3S(=O)(=O)N2)coc2ccc(F)cc12` (centres undefined), the inhibition [1] was 0%, the Ki [2] was 43 µM and the Ki [3] was 2.8 µM. It also gave a Ki [4] of 0.78 µM.

`CCOC1Oc2ccccc2C(=O)/C1=C/Nc1ccc(S(=O)(=O)Nc2ccc(OC)nn2)cc1` (centres undefined) showed an inhibition [1] of 0%, a Ki [2] of 38 µM and a Ki [3] of 52.5 µM. The Ki [4] was 7.8 µM.

Work on `CCOC1Oc2c(Br)cc(Br)cc2C(=O)/C1=C\Nc1ccccc1S(N)(=O)=O` (centres undefined) yielded an inhibition [1] of 63%, a Ki [2] of 29 µM and a Ki [3] of 11.7 µM. For the same compound, the Ki [4] was 0.2 µM.

For `CCOC1Oc2ccccc2C(=O)/C1=C/Nc1ccc(S(=O)(=O)Nc2cc(OC)nc(OC)n2)cc1` (centres undefined), the inhibition [1] was 0%, the Ki [2] was 23 µM and the Ki [3] was 35.4 µM. For the same compound, the Ki [4] was 7.8 µM.

With `CCOC1Oc2ccc(Br)cc2C(=O)/C1=C\Nc1ccc(S(N)(=O)=O)cc1` (centres undefined) the inhibition [1] was 52%, the Ki [2] was 48 µM and the Ki [3] was 44.6 µM. For the same compound, the Ki [4] was 0.41 µM.

In the case of `CCOC1Oc2ccc(CC)cc2C(=O)/C1=C\Nc1ccc(S(N)(=O)=O)cc1` (centres undefined), the inhibition [1] is reported as 13%, the Ki [2] is reported as 60 µM and the Ki [3] is reported as 68.8 µM. For the same compound, the Ki [4] was 2.6 µM.

Work on `O=c1c(C2Nc3ccccc3S(=O)(=O)N2)coc2ccccc12` (centres undefined) yielded an inhibition [1] of 0%, a Ki [2] of 27 µM and a Ki [3] of 21.3 µM. For the same compound, the Ki [4] was 0.049 µM.

For `O=c1c(C2Nc3ccccc3S(=O)(=O)N2)coc2ccc(Br)cc12` (centres undefined), the inhibition [1] was 0%, the inhibition [5] was “Active” and the Ki [2] was 0.13 µM. The Ki [4] was 0.021 µM.

For `CCOC1Oc2ccc(CC)cc2C(=O)/C1=C\Nc1cccc(S(N)(=O)=O)c1` (centres undefined), the inhibition [1] was 30%, the Ki [2] was 16.8 µM and the Ki [3] was 20.1 µM. The Ki [4] was 2.1 µM.

In the case of `CCOC1Oc2ccccc2C(=O)/C1=C/Nc1ccc(S(=O)(=O)Nc2ccccn2)cc1` (centres undefined), the inhibition [1] is reported as 0%, the Ki [2] is reported as 22 µM and the Ki [3] is reported as 21.2 µM. The Ki [4] was 0.41 µM.

For `CCOC1Oc2ccccc2C(=O)/C1=C\Nc1ccc(S(N)(=O)=O)cc1` (centres undefined), the inhibition [1] was 5.7%, the Ki [2] was 6.8 µM and the Ki [3] was 10.9 µM. It also gave a Ki [4] of 90.6 µM.

Work on `CCOC1Oc2ccccc2C(=O)/C1=C/Nc1ccc(S(=O)(=O)Nc2nnc(C)s2)cc1` (centres undefined) yielded an inhibition [1] of 26%, a Ki [2] of 0.25 µM and a Ki [3] of 0.079 µM. It also gave a Ki [4] of 0.085 µM.

Compound `CCOC1Oc2ccc(F)cc2C(=O)/C1=C\Nc1cccc(S(N)(=O)=O)c1` (centres undefined) has an inhibition [1] of 0%, a Ki [2] of 18 µM and a Ki [3] of 19.9 µM. For the same compound, the Ki [4] was 17.1 µM.

`CCOC1Oc2ccc(F)cc2C(=O)/C1=C\Nc1ccc(S(N)(=O)=O)cc1` (centres undefined) gave an inhibition [1] of 16%, a Ki [2] of 220 µM and a Ki [3] of 66.8 µM. It also gave a Ki [4] of 1.43 µM.
